The text below walks through data of ChEMBL document CHEMBL1149862, “Guaiane sesquiterpene lactones and amino acid-sesquiterpene lactone conjugates from the aerial parts of Saussurea pulchella” (2008).

A value given as a limit tells only on which side of the number the result lay.

Format in all cases: functional
Holding throughout (details): read-out: ED50 (the source's name)

One experiment has as its system SK-MEL-2. Nature of the experiment: Cytotoxicity against human SK-MEL-2 cells by SRB assay. The method in brief: (§1)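 Sulforhodamine B (SRB) bioassay on cultured human cancer lines: A549 (non-small cell lung carcinoma), SK-OV-3 (ovary malignant ascites), SK-MEL-2 (skin melanoma) and HCT (colon adenocarcinoma). Cytotoxicity is reported as ED₅₀ in µM.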
A general note: In SRB staining, fixed cells bind dye roughly in proportion to their protein.

The test system of another experiment is SK-OV-3. The experiment can be described thus: Cytotoxicity against human SKOV3 cells by SRB assay. The procedure, abridged:
as §1

The test system of the next experiment is A549. The experiment can be described thus: Cytotoxicity against human A549 cells by SRB assay. The method in brief: as §1
The test system of another experiment is HCT-15. The experiment can be described thus: Cytotoxicity against human HCT15 cells by SRB assay. The procedure, abridged: as §1

As to `C=C1C(=O)O[C@@H]2[C@H]3C(=C)[C@@H](O)C[C@H]3C(=C)C[C@H](OC(=O)CC(C)(C)O)[C@@H]12`, the EC50 is 6.78 µM in the experiment on SK-MEL-2, 12.4 µM with SK-OV-3, more than 30 µM with A549 and 14.2 µM in the experiment on HCT-15.
Consider `C=C1[C@@H]2[C@H]3OC(=O)[C@H](C)[C@@H]3[C@@H](O)CC(=C)[C@@H]2C[C@@H]1O`, for which the EC50 with SK-MEL-2, in the experiment on SK-OV-3, in the experiment on A549 and with HCT-15 was more than 30 µM in each case.
Regarding `C=C1[C@@H]2[C@H]3OC(=O)[C@H](C)[C@@H]3[C@@H](O[C@@H]3O[C@H](CO)[C@@H](O)[C@H](O)[C@H]3O)CC(=C)[C@@H]2C[C@@H]1O`, the EC50 in the experiment on SK-MEL-2, in the experiment on SK-OV-3, with A549 and in the experiment on HCT-15 was more than 30 µM throughout.
`C=C1C(=O)O[C@@H]2[C@H]3C(=C)[C@H](O)C[C@H]3C(=C)C[C@H](OC(=O)C(C)(O)CO)[C@@H]12` (stereo not given in full): the EC50 was 10.5 µM with SK-MEL-2, 18 µM with SK-OV-3, more than 30 µM in the experiment with A549 and 28.8 µM with HCT-15.
Take `C=C1[C@@H]2[C@H]3OC(=O)[C@H](C)[C@@H]3[C@@H](OC(=O)C(C)(O)CO)CC(=C)[C@@H]2C[C@@H]1O` (stereo not given in full): the EC50 in the experiment with SK-MEL-2, in the experiment with SK-OV-3, in the experiment on A549 and with HCT-15 was more than 30 µM in each case.
For `C=C(CO)C(=O)O[C@H]1CC(=C)[C@@H]2C[C@H](O)C(=C)[C@@H]2[C@H]2OC(=O)C(=C)[C@@H]21` [CYNAROPICRIN], the EC50 was 4.07 µM with SK-MEL-2, 7.42 µM with SK-OV-3, 24.5 µM in the experiment with A549 and 12.1 µM in the experiment with HCT-15.
The matching figures for `C=C1C(=O)O[C@@H]2[C@H]3C(=C)[C@@H](O)C[C@H]3C(=C)C[C@H](O)[C@@H]12` [DESACYLCYNAROPICRIN]: 9.74 µM, 11.3 µM, 25.7 µM and 11.3 µM.
Turning to `COc1cccc2c1C(=O)c1c(O)c3c(c(O)c1C2=O)C[C@@](O)(C(=O)CO)C[C@@H]3O[C@H]1C[C@H](N)[C@H](O)[C@H](C)O1` [DOXORUBICIN], the EC50 stood at 0.117 µM in the experiment with SK-MEL-2, 0.056 µM in the experiment on SK-OV-3, 0.007 µM in the experiment on A549 and 0.164 µM in the experiment on HCT-15.
With `C=C1[C@@H]2[C@H]3OC(=O)[C@@H](CN[C@@H](CC(N)=O)C(=O)O)[C@@H]3[C@@H](O)CC(=C)[C@@H]2C[C@@H]1O` [PULCHELLAMINE A], the EC50 in the experiment with SK-MEL-2, in the experiment on SK-OV-3, in the experiment on A549 and with HCT-15 was more than 30 µM each time.
In the case of `C=C1[C@@H]2[C@H]3OC(=O)[C@@H](CNCCCC(=O)O)[C@@H]3[C@@H](O)CC(=C)[C@@H]2C[C@@H]1O` [PULCHELLAMINE B], the EC50 in the experiment with SK-MEL-2, in the experiment on SK-OV-3, with A549 and in the experiment with HCT-15 was more than 30 µM each time.
For `C=C1[C@@H]2[C@H]3OC(=O)[C@@H](CN4CCC[C@H]4C(=O)O)[C@@H]3[C@@H](OC(=O)C(C)(O)CO)CC(=C)[C@@H]2C[C@@H]1O` (stereo not given in full) [PULCHELLAMINE C], the EC50 in the experiment on SK-MEL-2 stood at 5.73 µM; in the experiment with SK-OV-3, 11.8 µM; in the experiment on A549 it was 27.6 µM; in the experiment with HCT-15, 18.3 µM.
Regarding `C=C1[C@@H]2[C@H]3OC(=O)[C@@H](CN[C@H](C(=O)O)C(C)C)[C@@H]3[C@@H](O)CC(=C)[C@@H]2C[C@@H]1O` [PULCHELLAMINE E], the EC50 in the experiment on SK-MEL-2, in the experiment on SK-OV-3, in the experiment on A549 and in the experiment on HCT-15 was more than 30 µM in each case.
As for `C=C1[C@@H]2[C@H]3OC(=O)[C@@H](CN[C@@H](Cc4c[nH]c5ccccc45)C(=O)O)[C@@H]3[C@@H](O)CC(=C)[C@@H]2C[C@@H]1O` [PULCHELLAMINE F], the EC50 is 18.6 µM with SK-MEL-2, 24.2 µM in the experiment with SK-OV-3, more than 30 µM in the experiment with A549 and more than 30 µM in the experiment with HCT-15.
As to `C=C1[C@@H]2[C@H]3OC(=O)[C@@H](CN[C@H](C(=O)O)[C@H](C)CC)[C@@H]3[C@@H](O)CC(=C)[C@@H]2C[C@@H]1O` [PULCHELLAMINE G], the EC50 with SK-MEL-2, in the experiment on SK-OV-3, with A549 and with HCT-15 was more than 30 µM throughout.
As for `C=C1[C@@H]2[C@H]3OC(=O)[C@@H](CN[C@@H](Cc4ccccc4)C(=O)O)[C@@H]3[C@@H](O)CC(=C)[C@@H]2C[C@@H]1O` [PULCHELLAMINES D], the EC50 with SK-MEL-2, with SK-OV-3, with A549 and in the experiment with HCT-15 was more than 30 µM each time.
